Assay [1] concerns HepG2. Briefly: Increase in glucose consumption in insulin-resistant human HepG2 cells after 24 hrs. The note with it: HepG2, 24 h. The class given is functional, cell-based. In a few lines: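 HepG2 grown in high-glucose DMEM with 10% FBS, then plated 24 h. Made insulin-resistant with 10^-7 M insulin for 36 h in serum-free, phenol red-free high-glucose DMEM. Washed, then exposed to test agents at several concentrations for 24 h. Medium glucose measured by kit. Consumption gain expressed as % over the insulin-resistant model group. EC50 derived.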

Assay [2] can be described thus: Inhibition of dephosphorylated glycogen phosphorylase.
For assay [3], the target named is AMP-activated protein kinase, AMPK (Homo sapiens) (UniProt P54646+O43741+P54619+Q9UGJ0+Q9Y478+Q13131+Q9UGI9). As to the kind of experiment: Induction of AMPK phosphorylation in human HepG2 cells after 2 hrs by Western blot analysis. The class given is cell-based. In a few lines: (§1)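 HepG2 in 12-well plates exposed to increasing doses for 2 h. Lysed on ice in RIPA buffer (pH 7.2) with phosphatase and protease inhibitors. Run on 7.5% SDS-PAGE and blotted to PVDF. Blocked 1 h in 5% BSA, primary antibodies overnight at 4 °C, secondary 1 h at room temperature. Chemiluminescent detection. Means ± SE of 3 independent experiments.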

The test system of assay [4] is HepG2. As to the kind of experiment: Induction of ACC phosphorylation in human HepG2 cells after 2 hrs by Western blot analysis. The format is cell-based. In a few lines:
as §1
(In western blotting, separated proteins are transferred to a membrane and probed.)

By EC50 is commonly meant the concentration at which the effect is half-maximal. The term IC50 denotes the concentration at which inhibition is half-maximal.

In turn, `O=C(/C=C/c1ccc(C(F)(F)F)cc1)COc1c(-c2ccc(O)cc2)oc2cc(O)cc(O)c2c1=O` displayed an EC50 in the assay with HepG2 [1] of more than 20000 nM.

In assay [2], `O=c1c(O)c(-c2ccc(O)c(O)c2)oc2cc(O)c(O)c(O)c12` [QUERCETAGETIN] registered an IC50 of 9700 nM.

The compound `CCCCOc1ccc(/C=C/C(=O)COc2c(-c3ccc(O)cc3)oc3cc(O)cc(O)c3c2=O)cc1` showed an EC50 in the assay with HepG2 [1] of more than 20000 nM.

On to `COc1cc(/C=C/C(=O)COc2c(-c3ccc(O)cc3)oc3cc(O)cc(O)c3c2=O)ccc1O`, for which it took 6190 nM to reach a half-maximal effect in the assay on HepG2 [1] (EC50).

`CCCCCCCCOc1ccc(/C=C/C(=O)COc2c(-c3ccc(O)cc3)oc3cc(O)cc(O)c3c2=O)cc1`: the EC50 with HepG2 [1] was more than 20000 nM.

In turn, `O=C(/C=C/c1ccccc1)COc1c(-c2ccc(O)cc2)oc2cc(O)cc(O)c2c1=O` registered an EC50 with HepG2 [1] of 473 nM.

Take `CCOc1ccc(/C=C/C(=O)COc2c(-c3ccc(O)cc3)oc3cc(O)cc(O)c3c2=O)cc1`: the EC50 with HepG2 [1] was found to be 42 nM.

On to `O=C(/C=C/c1ccc(OCc2ccccc2)cc1)COc1c(-c2ccc(O)cc2)oc2cc(O)cc(O)c2c1=O`, for which the EC50 with HepG2 [1] was found to be 658 nM. Against the preceding compound, the EC50 is about 16-fold higher.

The compound `COc1ccc(/C=C/C(=O)COc2c(-c3ccc(O)cc3)oc3cc(O)cc(O)c3c2=O)cc1O` showed an EC50 in the assay with HepG2 [1] of 5070 nM.

`O=C(/C=C/c1ccc(Cl)cc1)COc1c(-c2ccc(O)cc2)oc2cc(O)cc(O)c2c1=O`: in the assay with HepG2 [1], the response was half-maximal at 1080 nM (EC50). Against the preceding compound, the EC50 is about 4.7-fold lower.

As for `O=C(/C=C/c1ccc(O)cc1)OC[C@H]1O[C@@H](Oc2c(-c3ccc(O)cc3)oc3cc(O)cc(O)c3c2=O)[C@H](O)[C@@H](O)[C@@H]1O` [TILIROSIDE], in the assay on HepG2 [1], the midpoint of the response, the EC50, lay at 155 nM.

`CN(C)C(=N)NC(=N)N` [METFORMIN] displayed an EC50 in the assay with HepG2 [1] of 270 nM.

As for `O=C(/C=C/c1ccc(Br)cc1)COc1c(-c2ccc(O)cc2)oc2cc(O)cc(O)c2c1=O`, the midpoint of the response in the assay on HepG2 [1], the EC50, lay at 393 nM.

Take `N#Cc1ccc(/C=C/C(=O)COc2c(-c3ccc(O)cc3)oc3cc(O)cc(O)c3c2=O)cc1`: the EC50 in the assay with HepG2 [1] was 3 nM. Besides, the Activity result (in assay [3]; in the assay with HepG2 [4]) was “Dose-dependent effect” in each case.

Take `O=c1cc(-c2ccc(O)c(O)c2)oc2cc(O)c(O)c(O)c12` [6-HYDROXYLUTEOLIN]: the IC50 in assay [2] was 11600 nM.

For the compound `O=C(/C=C/c1ccc(O)c(Cl)c1)COc1c(-c2ccc(O)cc2)oc2cc(O)cc(O)c2c1=O`, it took 3560 nM to reach a half-maximal effect in the assay with HepG2 [1] (EC50).

For the compound `CCCCCCOc1ccc(/C=C/C(=O)COc2c(-c3ccc(O)cc3)oc3cc(O)cc(O)c3c2=O)cc1`, the EC50 with HepG2 [1] is more than 20000 nM.

Regarding `O=C(/C=C/c1ccc(F)cc1)COc1c(-c2ccc(O)cc2)oc2cc(O)cc(O)c2c1=O`, in the assay with HepG2 [1], the response was half-maximal at 669 nM (EC50).

`O=C(/C=C/c1ccc(O)cc1)COc1c(-c2ccc(O)cc2)oc2cc(O)cc(O)c2c1=O` had an EC50 in the assay with HepG2 [1] of 368 nM. This EC50 is about 1.8-fold lower than that of the compound before.

Turning to `CC(C)c1ccc(/C=C/C(=O)COc2c(-c3ccc(O)cc3)oc3cc(O)cc(O)c3c2=O)cc1`, the half-maximal effective concentration (EC50) with HepG2 [1] was found to be 15 nM.

Compound `COc1ccc(/C=C/C(=O)COc2c(-c3ccc(O)cc3)oc3cc(O)cc(O)c3c2=O)cc1Br` showed an EC50 with HepG2 [1] of more than 20000 nM.

Turning to `CSc1ccc(/C=C/C(=O)COc2c(-c3ccc(O)cc3)oc3cc(O)cc(O)c3c2=O)cc1`, in the assay with HepG2 [1], the EC50 is more than 20000 nM.

Consider `CC(C)(C)c1ccc(/C=C/C(=O)COc2c(-c3ccc(O)cc3)oc3cc(O)cc(O)c3c2=O)cc1`, for which the midpoint of the response in the assay on HepG2 [1], the EC50, lay at 13 nM.

With `Cc1ccc(/C=C/C(=O)COc2c(-c3ccc(O)cc3)oc3cc(O)cc(O)c3c2=O)cc1`, in the assay with HepG2 [1], the EC50 is 10 nM.

In assay [2], `O=c1cc(-c2ccc(O)c(O)c2)oc2c(O)c(O)cc(O)c12` [HYPOLAETIN] showed an IC50 of 15700 nM.

In the assay on HepG2 [1], `COc1ccc(/C=C/C(=O)COc2c(-c3ccc(O)cc3)oc3cc(O)cc(O)c3c2=O)cc1` yielded an EC50 of 149 nM.

As to `COc1cc(/C=C/C(=O)COc2c(-c3ccc(O)cc3)oc3cc(O)cc(O)c3c2=O)ccc1OCc1ccccc1`, the EC50 in the assay with HepG2 [1] is more than 20000 nM.

On to `O=C(/C=C/c1ccc(Cl)c(Cl)c1)COc1c(-c2ccc(O)cc2)oc2cc(O)cc(O)c2c1=O`, for which the EC50 in the assay with HepG2 [1] amounted to 2590 nM.
